Source: PubChem (several laboratories)
RAM network inh: inhibitors of the yeast RAM network, primary screen, dse1pr::URA3 reporter, 5-FOA selection. 1.8% of 190,000 active. inhibition, % at 50 µM. S. cerevisiae dse1pr::URA3 reporter, 5-FOA growth OD615, 2 d; analog-sensitive cbk1-as2 kinase mutant strain;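 active = inhibition above a set limit, 3 SD over mean compound inhibition, cut at about 8.4% in these data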;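 note: inhibition rescues growth on 5-FOA so higher OD means more RAM inhibition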
Yeast growth inh: growth inhibitors of yeast BB579 in restrictive medium, primary screen, yeast lifespan-shortening project, S. cerevisiae. OD615, 48 h. inhibition, % at 10 µM. AID 804, 2007. 0.51% of 140,000 active;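 active = inhibition above a set limit, 3 SD over the mean compound inhibition, cut at about 44% in these data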
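System: Saccharomyces cerevisiae DeaD strain BB579, replicative lifespan model yeast. Buffer or medium: restrictive glucose-based CSMM-D medium. Doses: one dose, 10 µM compound with 0.25% DMSO. Timing: 4 h preincubation and 48 h exposure at 30 °C. Detection: turbidity as optical density at 615 nm. Benchmarks: amphotericin B 10 µg/mL, positive.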
Insulin prom up: insulin promoter activators in MIN6 cells, imaging, high-content screening, mouse beta cells; 0.3% of 190,000 active; AID 1625, 2009; MIN6 insulin promoter-GFP reporter; stronger effect = higher value; z-score at 5 µM;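 active = z-score above 3 at 5 µM with at least 500 cells counted in the well; inconclusive = wells under 500 cells, flagged as cytotoxic or low count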
Yeast life ext: compounds extending yeast replicative lifespan, primary screen, S. cerevisiae, OD615; AID 775, 2007; 0.68% of 130,000 active; S. cerevisiae growth with nicotinamide; deaD strain in restrictive glucose medium; inhibition of the nicotinamide effect, % at 10 µM;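 active = inhibition above a set limit, placed 3 SD over the median of all compounds, cut at about 26% in these data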
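System: DeaD-strain S. cerevisiae / Buffer or medium: CSMM-D, restrictive glucose (dextrose) synthetic minimal medium / Probe or stimulus: nicotinamide, 1.5 mM, co-present with compound / Compound: one concentration, 10 µM, DMSO 0.25% / Incubation: 48 h compound exposure at 30 °C, humidified / Technique: optical density (absorbance) at 615 nm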
Insulin prom inh: inhibitors of insulin promoter-driven GFP, primary screen, imaging, TRM-6 cells, eGFP reporter, cell count. reporter expression induced with tamoxifen. inhibition, % at 2 µM. 0.9% of 130,000 active. AID 1273, 2008;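 active = inhibition above the mean plus 3 SD, with well images judged a real hit on visual review, cut at about 60% in these data, passing the limit was not always enough; inconclusive = inhibition over the cutoff but images rejected on review; inactive = inhibition not above the cutoff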
Numbers stand for hits; . = inactive; ? = inconclusive; / = no result shown. Rows were chosen to be rich in hits. Some 3.1% of all compounds tested hit in one or more screens of this group.

SMILES | RAM network inh | Yeast growth inh | Insulin prom up | Yeast life ext | Insulin prom inh
CCOC(=O)c1c(NC(=O)Cn2nc(C(F)F)cc2C(F)F)sc(C)c1C | 9.6 | . | . | . | .
COc1ccc(OC)c(C2NC(=S)NC3=C2N2CCC3CC2)c1 (configuration not stated) | . | / | . | / | /
Cc1ccc(N(CC(=O)NCCSc2ccccn2)S(=O)(=O)c2ccc(F)cc2)cc1 | . | / | / | / | .
CC(C)N1C/C(=C/c2cccnc2)C(=O)/C(=C/c2cccnc2)C1 | . | . | . | 41 | .
COc1ccc(C(OCC2CO2)c2ccc(OC)cc2)cc1 (configuration not stated) | . | / | . | / | 77
C=C(C)COc1ccc(-c2[nH]ncc2-c2ccc(OC)cc2)c(O)c1 | / | / | . | / | /
Fc1ccccc1Cc1noc(CN2CCN(C/C=C/c3ccccc3)CC2)n1 | . | / | / | / | /
S=C(Nc1ccc(Cl)cc1)c1nc2ccccc2s1 | 8.4 | . | . | . | /
C=CCn1c(=O)c(C(=O)NCCNCC)c(O)c2ccccc21 | . | . | . | 31 | .
COc1ccccc1N(CC(O)CN(c1ccccc1)S(C)(=O)=O)S(=O)(=O)c1ccccc1 (configuration not stated) | . | . | . | . | .
Cc1ccc(NC(=O)CSc2ccccn2)cc1S(=O)(=O)N1CCOCC1 | . | / | . | / | 74
COc1cccc(C2=NO[C@@H]3C(=O)N(c4ccc5c(c4)OCCO5)C(=O)[C@H]23)c1OC | . | . | . | . | 80
Cc1cc(OCC(=O)OCC(=O)Nc2cc(C(F)(F)F)ccc2N2CCOCC2)ccc1Cl | 9.1 | . | . | . | .
Cc1ccn2c(/C=N/OCc3ccc(F)cc3)c(-c3ccc(Cl)cc3)nc2c1 | 9.7 | . | . | . | .
CC(=O)Nc1ccc(S(=O)(=O)Nc2cccc(-c3nc4ccccc4o3)c2)cc1 | . | . | / | . | .
O=S(=O)(Nc1ccc(-c2nc3ccccc3o2)cc1)c1ccccc1 | . | 46 | . | . | .
Cc1ccc(C2CC(=O)C(C=NCCN3CCN(CC(=O)Nc4cc(C)cc(C)c4)CC3)=C(O)C2)cc1 (configuration not stated) | . | / | . | / | /
CN1C/C(=C/c2cccnc2)C(=O)/C(=C/c2cccnc2)C1 | . | . | . | 51 | .
NS(=O)(=O)c1ccc(NC(=S)Nc2ccn(Cc3cccc4ccccc34)n2)cc1 | 9.3 | / | / | / | /
CC(=O)c1c(OC(=O)c2ccccc2)c2ccccc2n1C | 8.4 | . | . | . | /
CCOC(=O)c1[nH]nc(C(=O)c2ccc(Br)cc2)c1O | . | . | . | 48 | /
Cc1ccc2c(Cl)c(C)c(N3CCCC3)nc2n1 | . | . | . | . | 77
CCN(CC)c1ccc(/C=N/Nc2ccc(C)cc2)c(O)c1 | . | . | . | . | .
O=C(NCCCn1ncc2ccccc21)c1cc(COc2c(F)cccc2F)on1 | . | / | / | / | .
CCOC(=O)c1cnn(-c2ccccc2)c1-n1cccc1C(=O)C(=O)N(CC)CC | . | / | . | / | .
SMILES | RAM network inh | Yeast growth inh | Insulin prom up | Yeast life ext | Insulin prom inh
COc1ccccc1OCC(=O)NNC(=O)c1cccs1 | . | . | . | 33 | .
CCN(CC)c1ccc(/C=C2\NC(=O)NC2=O)cc1 | . | . | . | . | .
CCOc1ccc(OCCSc2nc3ccccc3[nH]2)cc1 | . | . | . | / | .
Cc1c(C(=O)/C=C/c2cccs2)oc2ccc(F)cc12 | . | . | / | . | .
COc1ccc(N(C(=O)CCl)C(C)(C(=O)Nc2c(C)cccc2C)c2ccccn2)cc1 (configuration not stated) | . | . | . | . | ?
CC(C)(C)c1ccc(NC(=O)COC(=O)c2ccc([N+](=O)[O-])s2)cc1 | . | 100 | . | . | .
Cc1nn(C)cc1/C=C/C(=O)c1ccc(O)cc1 | . | . | . | . | .
O=C(O)c1cccc(NC(=S)N/N=C/c2cccc(O)c2)c1 | . | / | . | / | 78
CCC[N+](C)(C)C(C)C(OC(C)=O)c1ccccc1 (configuration not stated) | / | / | . | / | /
CN(C)/C=C/C(=O)c1c(F)cccc1F | / | / | . | / | /
CCOC(=O)c1[nH]c(C)c(C(=O)OCC(=O)N2CC(=O)Nc3ccccc32)c1C | . | . | . | . | /
CN(C)S(=O)(=O)c1ccc(C(=O)Nc2cc(S(=O)(=O)Nc3ccccc3Cl)ccc2N2CCCCC2)cc1 | 8.6 | . | . | . | .
Cc1ccc2oc(=O)c3cnn(CC(=O)Nc4cc(-c5cccc(F)c5)no4)c3c2c1 | . | . | . | . | .
Cc1c(Cl)cccc1-n1c(SCC(=O)NCc2ccccc2Cl)nnc1-c1ccncc1 | . | . | . | . | .
CC(=O)c1cnc(Nc2cccc(C)c2)s1 | . | / | . | / | ?
Oc1ccc2ccccc2c1/C=N/c1nc2c(s1)CCCC2 | . | . | . | 33 | .
COc1ccc(C(=O)Nc2cc([N+](=O)[O-])ccc2N2CCCC2)cc1 | 8.5 | / | . | / | .
CCOC(=O)c1c(C)[nH]c(C)c1C(=O)COc1ncnc2ccccc12 | . | / | . | / | .
Cc1ccc(NC(=O)CCCSc2ccccc2)cc1S(=O)(=O)N1CCOCC1 | 8.9 | / | . | / | .
CC(=O)Nc1ccc2nc(NC(=O)COc3ccccc3Cl)sc2c1 | 9.9 | / | . | / | .
Cc1nnc(SCC(=O)NCCc2ccccc2)s1 | . | / | . | / | .
COc1ccc(-c2csc(-c3[nH]cnc3N)n2)cc1 | . | / | / | / | .
Cc1ccc(Cl)cc1NC(=O)c1cc2ccccc2cc1O | / | / | . | / | /
O=C(c1ccccc1F)N(Cc1nc2ccccc2c(=O)[nH]1)C1CCCC1 | . | / | . | / | .
Cc1cc(C)n(-c2ccc(C(=O)OCC(=O)N(CC(C)C)C3CCS(=O)(=O)C3)cc2)n1 (configuration not stated) | . | . | 3.3 | . | .
SMILES | RAM network inh | Yeast growth inh | Insulin prom up | Yeast life ext | Insulin prom inh
CCOC(=O)c1cnn2c(C(F)(F)F)cc(-c3ccccc3)nc12 | . | . | / | . | .
COc1ccc(CC(=O)OCC(=O)N2N=C(c3ccccc3)CC2c2ccc(OC)cc2)cc1 (configuration not stated) | 8.9 | . | . | . | .
COc1ccc(C(=O)/C=C/c2ccc(OC3CSC3)cc2)cc1OC | 8.6 | . | . | . | .
Cc1onc(C(=O)N2C(C)CCCC2C)c1[N+](=O)[O-] (configuration not stated) | . | . | . | . | .
CCc1ccc(/C=C2/Sc3ccccc3N(CC(=O)NCCCOC)C2=O)cc1 | 9.8 | / | . | / | /
CCOC(=O)N1CCN(C(=O)C(CC)n2nc(C)c3sc4ccccc4c3c2=O)CC1 (configuration not stated) | . | . | / | . | .
Cc1ccc(NC(=S)Nc2ccc(OC(F)F)c(Cl)c2)cc1Cl | . | . | . | . | /
